Tests used:
Trypanosoma cruzi [1] = assay: Antitrypanosomal activity against Trypanosoma cruzi Y epimastigotes assessed as cell death at 50 uM after 72 hrs by propidium iodide staining-based flow cytometric analysis; type: functional
How it was run: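 T. cruzi Y epimastigotes at 5 × 10^5 cells/mL exposed to compound at 50 µM for 72 h. Cells then centrifuged (1500 g), washed in PBS and stained with 30 µg/mL propidium iodide for 15 min. Flow cytometry acquired 10,000 events in the epimastigote gate, and PI-positive cells were counted as dead. Mean and SD from at least two independent experiments in duplicate.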

Trypanosoma cruzi [2] = assay: Antitrypanosomal activity against Trypanosoma cruzi Y epimastigotes after 72 hrs by Neubauer counter-based microscopic analysis; type: functional, organism-based
How it was run: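 T. cruzi Y epimastigotes (10^6 cells/mL) grown in BHI medium with 10% fetal bovine serum at 28 °C and exposed to compounds from 5 mM DMSO stocks for 72 h. Parasites counted directly in a Neubauer chamber by light microscopy. Untreated and 1% DMSO (v/v) cultures served as negative controls. IC50 (50% growth inhibition) computed by Probit analysis.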

[3] = Cytotoxicity against african green monkey Vero cells after 72 hrs by spectrophotometric analysis; type: cell-based; details: chlorocebus sabaeus
How it was run: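 VERO kidney fibroblasts kept in DMEM with 5% fetal bovine serum and HEPES. Seeded at 10^5 cells/well and allowed to adhere 24 h at 37 °C, then exposed to compounds for 72 h. Cells were PBS-washed, fixed in 0.2% formaldehyde, stained 1 h with 0.2% Coomassie Brilliant Blue R-250, and eluted with 1% SDS. Absorbance read at 595 nm. CC50 by Probit from triplicate runs.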

| SMILES | Activity (Trypanosoma cruzi [1]) | IC50 (Trypanosoma cruzi [2]) | CC50 at 72 h [3] |
| --- | --- | --- | --- |
| O=C1C(Cl)=C(Cl)C(=O)c2ccccc21 [Dichlon] | 84.3% | 0.09 µM | 6.3 µM |
| CC1(C)CCC23CC2(O1)C(=O)c1ccccc1C3=O (stereo not given) | 3.1% | 60.9 µM | 66 µM |
| CC1(C)CCC2=C(O1)C1(CO1)c1ccccc1C2=O (stereo not given) | 85.6% | 0.05 µM | > 50 µM |
| CC1(C)CCC2=C(O1)C1(CO1)C1=C(CCCC1)C2=O (stereo not given) | 17.9% | 16.4 µM | 58.1 µM |
| O=C1C(Cl)=C(Cl)C2(CO2)c2ccccc21 (stereo not given) | 84.7% | 9.48 µM | 19 µM |
| CC1(C)CCC2=C(O1)C(=O)C1=C(CCCC1)C2=O | 84.2% | 16.3 µM | 11.7 µM |
| CC1(C)CCC2=C(O1)c1ccccc1C(=O)C2=O [LAPACHONE] | 91.3% | < 3.1 µM | < 3.1 µM |
| COC1=CC(=O)c2ccccc2C1=O [2-Methoxy-1,4-naphthoquinone] | 82.3% | 3.19 µM | 13 µM |
| C=CCOC1=CC(=O)c2ccccc2C1=O | 86.3% | 0.02 µM | < 1 µM |
| COC1=CC(=O)c2ccccc2C12CO2 (stereo not given) | 74.2% | 1.13 µM | 44 µM |
| CC1(C)CCC2=C(O1)C(=O)c1ccccc1C2=O [ALPHA-LAPACHONE] | 82.7% | 3.19 µM | 1.2 µM |
| C=CCOC1=CC(=O)c2ccccc2C12CO2 (stereo not given) | 84.5% | 0.2 µM | < 1 µM |
| O=C(Cn1ccnc1[N+](=O)[O-])NCc1ccccc1 [BENZNIDAZOLE] | 26.8% | 11.5 µM | 48 µM |
| CC1(C)CC2=C(O1)C1(CO1)c1ccccc1C2=O (stereo not given) | 88.5% | 19.3 µM | 19 µM |
| CC1(C)CC2=C(O1)C(=O)c1ccccc1C2=O | 91.4% | 8.8 µM | 2.7 µM |

Source: ChEMBL document CHEMBL2057093, “New oxirane derivatives of 1,4-naphthoquinones and their evaluation against T. cruzi epimastigote forms” (Bioorg Med Chem, 2012)
